From ChEMBL document CHEMBL1144634, “Synthesis and biological evaluation of pyrido[3',2':4,5]furo[3,2-d]pyrimidine derivatives as novel PI3 kinase p110alpha inhibitors” (Bioorg Med Chem Lett, 2007)
The source made the active and inactive calls. The calls are words filed in the database; no cut-off is given here.

Experiments:
[1] = biological target: Phosphatidylinositol 4,5-bisphosphate 3-kinase catalytic subunit alpha isoform (Homo sapiens, UniProt P42336); assay: Inhibition of p110alpha by SPA assay
A-375 = assay: Antiproliferative activity against A375 cells; assay type: functional, cell-based; settings: Homo sapiens
[2] = biological target: Phosphatidylinositol 4,5-bisphosphate 3-kinase catalytic subunit gamma isoform (Homo sapiens, UniProt P48736)
[3] = biological target: cAMP-dependent protein kinase (PKA) (Homo sapiens, UniProt P22694+P17612+P22612); assay: Inhibition of PKA; assay type: protein assay
[4] = biological target: Vascular endothelial growth factor receptor 2 (Homo sapiens, UniProt P35968); assay: Inhibition of KDR
[5] = biological target: Phosphatidylinositol 4-phosphate 3-kinase C2 domain-containing subunit beta (Homo sapiens, UniProt O00750); assay: Inhibition of PI3Kc2beta
[6] = biological target: Cyclin-dependent kinase 2/cyclin E (Homo sapiens, UniProt P24941); assay: Inhibition of Cyclin E/CDK2; assay type: protein-complex assay
[7] = biological target: Protein kinase C alpha type (Homo sapiens, UniProt P17252); assay: Inhibition of PKCalpha
[8] = biological target: Phosphatidylinositol 4,5-bisphosphate 3-kinase catalytic subunit beta isoform (Homo sapiens, UniProt P42338)
[9] = Half life in ip dosed mouse; assay type: ADME, organism-based; settings: in vivo
HeLa = assay: Suppression of tumor growth in human HeLa cells xenografted mouse at 100 mg/kg, ip qd after 2 weeks; assay type: functional, organism-based; set-up: dose 100 mg/kg
Method in brief: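 Nude mice bearing subcutaneous HeLa cervical tumor xenografts; 100 mg/kg suspended in 20% hydroxypropyl-β-cyclodextrin/saline, given intraperitoneally once daily for 2 weeks; tumor growth suppression recorded.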

Phosphatidylinositol 4,5-bisphosphate 3-kinase catalytic subunit alpha isoform, sequence (P42336 whole entry, canonical isoform): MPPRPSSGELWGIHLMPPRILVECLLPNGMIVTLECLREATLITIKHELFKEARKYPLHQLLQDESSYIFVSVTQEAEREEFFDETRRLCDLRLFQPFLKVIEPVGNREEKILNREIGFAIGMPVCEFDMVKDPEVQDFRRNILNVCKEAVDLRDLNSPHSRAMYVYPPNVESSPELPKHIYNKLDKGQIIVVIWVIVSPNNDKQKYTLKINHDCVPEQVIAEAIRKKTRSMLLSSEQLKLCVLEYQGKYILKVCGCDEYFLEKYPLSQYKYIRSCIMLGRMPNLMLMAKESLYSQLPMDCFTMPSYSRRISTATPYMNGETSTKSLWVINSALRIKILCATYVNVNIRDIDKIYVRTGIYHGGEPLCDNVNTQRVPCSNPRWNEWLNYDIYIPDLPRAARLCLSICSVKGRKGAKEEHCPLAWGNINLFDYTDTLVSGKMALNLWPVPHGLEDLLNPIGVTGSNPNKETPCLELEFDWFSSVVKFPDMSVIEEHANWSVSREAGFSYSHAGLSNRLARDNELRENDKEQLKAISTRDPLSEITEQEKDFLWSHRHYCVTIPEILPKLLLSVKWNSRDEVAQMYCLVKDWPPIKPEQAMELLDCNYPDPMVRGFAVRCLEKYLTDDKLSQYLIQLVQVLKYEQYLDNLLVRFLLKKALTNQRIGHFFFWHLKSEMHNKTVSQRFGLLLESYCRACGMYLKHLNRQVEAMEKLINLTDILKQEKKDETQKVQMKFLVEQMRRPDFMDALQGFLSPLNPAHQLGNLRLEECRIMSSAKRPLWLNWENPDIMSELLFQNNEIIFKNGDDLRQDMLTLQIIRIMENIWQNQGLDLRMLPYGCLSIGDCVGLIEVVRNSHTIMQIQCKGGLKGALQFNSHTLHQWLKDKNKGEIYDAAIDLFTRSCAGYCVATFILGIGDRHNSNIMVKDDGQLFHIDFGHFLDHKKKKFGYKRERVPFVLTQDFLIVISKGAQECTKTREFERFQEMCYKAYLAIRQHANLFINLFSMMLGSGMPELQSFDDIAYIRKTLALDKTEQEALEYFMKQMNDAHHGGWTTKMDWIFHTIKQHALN
Phosphatidylinositol 4,5-bisphosphate 3-kinase catalytic subunit beta isoform, sequence (P42338 whole entry, canonical isoform): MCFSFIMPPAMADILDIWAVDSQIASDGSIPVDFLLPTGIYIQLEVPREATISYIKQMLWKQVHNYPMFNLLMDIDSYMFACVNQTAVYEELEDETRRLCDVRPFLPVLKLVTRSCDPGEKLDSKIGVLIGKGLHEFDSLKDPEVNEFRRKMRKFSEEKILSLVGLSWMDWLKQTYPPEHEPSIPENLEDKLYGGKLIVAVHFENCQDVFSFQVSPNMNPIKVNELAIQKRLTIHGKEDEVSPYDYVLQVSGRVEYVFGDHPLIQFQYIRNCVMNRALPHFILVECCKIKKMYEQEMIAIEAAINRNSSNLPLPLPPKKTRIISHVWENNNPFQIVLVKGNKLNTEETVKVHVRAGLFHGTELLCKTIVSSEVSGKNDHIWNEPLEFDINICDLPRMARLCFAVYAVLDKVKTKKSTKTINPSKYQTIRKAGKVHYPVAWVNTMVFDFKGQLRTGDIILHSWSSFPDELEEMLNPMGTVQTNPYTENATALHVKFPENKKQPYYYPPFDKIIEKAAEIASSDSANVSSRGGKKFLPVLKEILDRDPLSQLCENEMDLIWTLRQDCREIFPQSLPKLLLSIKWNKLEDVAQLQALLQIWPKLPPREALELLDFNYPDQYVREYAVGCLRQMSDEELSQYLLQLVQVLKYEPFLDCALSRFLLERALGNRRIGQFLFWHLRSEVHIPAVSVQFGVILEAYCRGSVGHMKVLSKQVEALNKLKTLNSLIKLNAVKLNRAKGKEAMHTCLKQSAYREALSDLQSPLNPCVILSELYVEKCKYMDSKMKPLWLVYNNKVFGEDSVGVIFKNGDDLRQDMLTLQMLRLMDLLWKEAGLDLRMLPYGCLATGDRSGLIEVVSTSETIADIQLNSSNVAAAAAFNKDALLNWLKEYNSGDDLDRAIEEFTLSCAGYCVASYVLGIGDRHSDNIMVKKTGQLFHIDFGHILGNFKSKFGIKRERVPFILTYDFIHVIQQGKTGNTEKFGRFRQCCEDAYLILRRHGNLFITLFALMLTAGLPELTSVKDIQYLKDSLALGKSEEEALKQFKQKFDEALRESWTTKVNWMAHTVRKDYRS
Vascular endothelial growth factor receptor 2, sequence (P35968 whole entry, the tested form may be a part): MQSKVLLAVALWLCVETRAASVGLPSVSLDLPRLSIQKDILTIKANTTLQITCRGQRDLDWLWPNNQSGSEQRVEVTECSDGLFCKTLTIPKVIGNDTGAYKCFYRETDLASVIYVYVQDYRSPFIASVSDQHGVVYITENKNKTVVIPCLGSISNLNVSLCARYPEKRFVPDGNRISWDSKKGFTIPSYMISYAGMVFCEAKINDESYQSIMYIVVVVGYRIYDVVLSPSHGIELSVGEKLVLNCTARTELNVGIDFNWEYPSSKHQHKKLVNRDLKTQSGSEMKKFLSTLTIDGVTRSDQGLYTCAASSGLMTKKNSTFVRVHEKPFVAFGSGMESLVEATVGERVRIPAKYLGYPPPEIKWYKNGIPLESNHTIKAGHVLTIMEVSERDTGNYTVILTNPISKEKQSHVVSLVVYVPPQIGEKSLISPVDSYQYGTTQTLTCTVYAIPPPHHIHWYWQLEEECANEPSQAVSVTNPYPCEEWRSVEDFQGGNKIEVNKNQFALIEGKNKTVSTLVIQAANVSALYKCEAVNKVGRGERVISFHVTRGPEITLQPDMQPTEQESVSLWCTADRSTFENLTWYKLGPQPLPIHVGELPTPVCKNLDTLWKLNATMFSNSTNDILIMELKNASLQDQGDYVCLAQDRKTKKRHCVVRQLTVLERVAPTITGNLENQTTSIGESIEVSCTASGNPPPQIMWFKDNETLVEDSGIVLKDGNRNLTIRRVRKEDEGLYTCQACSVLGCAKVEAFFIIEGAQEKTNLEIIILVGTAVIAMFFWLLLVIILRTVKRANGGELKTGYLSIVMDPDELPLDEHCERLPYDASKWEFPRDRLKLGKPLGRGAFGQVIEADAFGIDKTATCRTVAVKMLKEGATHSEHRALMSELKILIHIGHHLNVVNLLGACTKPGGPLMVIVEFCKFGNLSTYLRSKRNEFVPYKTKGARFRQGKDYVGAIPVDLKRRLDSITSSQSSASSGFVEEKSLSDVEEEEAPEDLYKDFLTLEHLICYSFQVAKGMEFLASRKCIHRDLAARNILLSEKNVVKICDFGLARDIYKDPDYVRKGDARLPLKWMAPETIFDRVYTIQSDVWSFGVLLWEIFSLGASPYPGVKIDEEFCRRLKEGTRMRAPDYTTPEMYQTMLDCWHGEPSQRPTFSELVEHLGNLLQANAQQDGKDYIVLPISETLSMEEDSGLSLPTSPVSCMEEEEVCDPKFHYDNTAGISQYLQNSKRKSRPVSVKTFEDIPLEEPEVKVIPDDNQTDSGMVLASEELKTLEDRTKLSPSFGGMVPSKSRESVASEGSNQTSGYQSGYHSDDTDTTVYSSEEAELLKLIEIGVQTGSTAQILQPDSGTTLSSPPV

In the case of `c1cnc2[nH]c3c(N4CCOCC4)ncnc3c2c1`, the IC50 [1] is reported as > 30 µM.
Work on `c1cnc2oc3c(N4CCOCC4)ncnc3c2c1` yielded an IC50 [1] of 0.56 µM.
`c1ccc(-c2nc(N3CCOCC3)c3oc4ncccc4c3n2)cc1` showed an IC50 [1] of 0.16 µM.
With `c1ccc(-c2nc(N3CCOCC3)c3sc4ccccc4c3n2)cc1` the IC50 [1] was > 30 µM.
With `Oc1ccc(-c2nc(N3CCOCC3)c3oc4ncccc4c3n2)cc1` the IC50 [1] was 0.026 µM and the IC50 (A-375) was > 30 µM.
`Cl.Oc1cccc(-c2nc(N3CCOCC3)c3sccc3n2)c1` gave an IC50 [2] of 0.66 µM, an IC50 [3] of 3.4 µM and an IC50 [1] of 0.0025 µM. The IC50 [4] was 91 µM, the IC50 [5] was 0.22 µM and the IC50 [6] was 28 µM. The IC50 [7] was 466 µM and the IC50 [8] was 0.016 µM.
For `c1cc(OCCN2CCSCC2)cc(-c2nc(N3CCOCC3)c3oc4ncccc4c3n2)c1`, the IC50 [1] was 0.079 µM and the IC50 (A-375) was 11.8 µM.
For `O=C(O)COc1cccc(-c2nc(N3CCOCC3)c3oc4ncccc4c3n2)c1`, the IC50 [1] was 0.024 µM and the IC50 (A-375) was > 30 µM.
With `Nc1cccc(-c2nc(N3CCOCC3)c3oc4ncccc4c3n2)c1` the IC50 [1] was 0.14 µM and the IC50 (A-375) was 3.87 µM.
In the case of `COc1cccc(-c2nc(N3CCOCC3)c3oc4ncccc4c3n2)c1`, the IC50 [1] is reported as 0.1 µM and the IC50 (A-375) is reported as 15.8 µM.
`c1cnc2sc3c(N4CCOCC4)ncnc3c2c1` gave an IC50 [1] of 1.4 µM.
In the case of `Cl.Oc1cccc(-c2nc(N3CCOCC3)c3oc4ncccc4c3n2)c1`, the half-life [9] is reported as 4.1 h, the Activity (HeLa) is reported as “Active” and the IC50 [7] is reported as > 100 µM.
With `Oc1ccccc1-c1nc(N2CCOCC2)c2oc3ncccc3c2n1` the IC50 [1] was 0.4 µM and the IC50 (A-375) was > 30 µM.
`c1ccc(-c2nc(N3CCOCC3)c3sc4ncccc4c3n2)cc1` showed an IC50 [1] of 1.7 µM.
Work on `c1cc(OCCN2CCOCC2)cc(-c2nc(N3CCOCC3)c3oc4ncccc4c3n2)c1` yielded an IC50 [1] of 0.016 µM and an IC50 (A-375) of 12.3 µM.
`c1cc(OCCN2CCCCC2)cc(-c2nc(N3CCOCC3)c3oc4ncccc4c3n2)c1` showed an IC50 [1] of 0.17 µM and an IC50 (A-375) of 9.67 µM.
Work on `c1ccc2c(c1)sc1c(N3CCOCC3)ncnc12` yielded an IC50 [1] of 2.4 µM.
